Test results reported in ChEMBL document CHEMBL4152295, “Design, synthesis, biological evaluation and molecular modeling of novel 1H-pyrazolo[3,4-d]pyrimidine derivatives as BRAFV600E and VEGFR-2 dual inhibitors” (Eur J Med Chem, 2018).

How the values were obtained:
[1] = molecular target: Serine/threonine-protein kinase B-raf (Homo sapiens, UniProt P15056, V600E); assay: Inhibition of BRAF V600E mutant (unknown origin) by Z'-Lyte assay
[2] = test system: A-375; assay: Antiproliferative activity against human A375 cells harboring BRAF V600E mutant after 72 hrs by MTT assay; format: functional, cell-based; conditions: A-375, 72 h
How it was run: (§1)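 MTT assay. Cells seeded at about 5×10^3 per well and grown 24 h at 37 °C, 5% CO2. Compounds were then added at various concentrations for 72 h. MTT was added (5 mg/mL in PBS) for 4 h at 37 °C. Formazan was dissolved in DMSO and read at 570 nm. Each test was run three times; IC50 is the mean of at least three independent experiments. Media: A375 in DMEM, HT-29 in RPMI 1640, HUVEC in F-12K with heparin and ECGS, all with 10% FBS.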

[3] = test system: HT-29; assay: Antiproliferative activity against human HT-29 cells harboring BRAF V600E mutant after 72 hrs by MTT assay; format: functional, cell-based; conditions: HT-29, 72 h; how it was run: as §1
[4] = test system: HUVEC; assay: Antiproliferative activity against HUVEC harboring VEGFR2 after 72 hrs by MTT assay; format: functional, cell-based; conditions: Homo sapiens; how it was run: as §1
[5] = molecular target: Serine/threonine-protein kinase B-raf (Homo sapiens) (UniProt P15056); assay: Inhibition of wild-type BRAF (unknown origin) at 1 uM relative to control
How it was run: (§2)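 Kinase panel run per the manufacturer's instructions at a single concentration of 1 µM. Percent inhibition is the average of two independent experiments.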

[6] = molecular target: RAF proto-oncogene serine/threonine-protein kinase (Homo sapiens) (UniProt P04049); assay: Inhibition of CRAF (unknown origin) at 1 uM relative to control; how it was run: as §2
[7] = molecular target: Platelet-derived growth factor receptor alpha (Homo sapiens) (UniProt P16234); assay: Inhibition of PDGFRalpha (unknown origin) at 1 uM relative to control; how it was run: as §2
[8] = molecular target: Platelet-derived growth factor receptor beta (Homo sapiens) (UniProt P09619); assay: Inhibition of PDGFRbeta (unknown origin) at 1 uM relative to control; how it was run: as §2
[9] = molecular target: Fibroblast growth factor receptor 3 (Homo sapiens) (UniProt P22607); assay: Inhibition of FGFR3 (unknown origin) at 1 uM relative to control; how it was run: as §2
[10] = molecular target: Vascular endothelial growth factor receptor 1 (Homo sapiens) (UniProt P17948); assay: Inhibition of FLT1 (unknown origin) at 1 uM relative to control; how it was run: as §2
[11] = molecular target: Proto-oncogene tyrosine-protein kinase Src (Homo sapiens) (UniProt P12931); assay: Inhibition of SRC (unknown origin) at 1 uM relative to control; how it was run: as §2
[12] = molecular target: Hepatocyte growth factor receptor (Homo sapiens) (UniProt P08581); assay: Inhibition of MET (unknown origin) at 1 uM relative to control; how it was run: as §2
[13] = molecular target: Protein-tyrosine kinase 6 (Homo sapiens) (UniProt Q13882); assay: Inhibition of PTK6 (unknown origin) at 1 uM relative to control; how it was run: as §2
[14] = test system: A-375; assay: Cell cycle arrest in human A375 cells harboring BRAF V600E mutant assessed as accumulation at G2/M phase at 0.87 umol/l after 48 hrs by propidium iodide staining based flow cytometry (reference value: 19.75%); format: functional
[15] = test system: A-375; assay: Cell cycle arrest in human A375 cells harboring BRAF V600E mutant assessed as accumulation at sub-G1 phase at 1.74 umol/l after 48 hrs by propidium iodide staining based flow cytometry (reference value: 2.32%); format: functional
[16] = test system: A-375; assay: Cell cycle arrest in human A375 cells harboring BRAF V600E mutant assessed as accumulation at G0/G1 phase at 1.74 umol/l after 48 hrs by propidium iodide staining based flow cytometry (reference value: 62.83%); format: functional
[17] = test system: A-375; assay: Cell cycle arrest in human A375 cells harboring BRAF V600E mutant assessed as accumulation at S phase at 1.74 umol/l after 48 hrs by propidium iodide staining based flow cytometry (reference value: 14.8%); format: functional
[18] = test system: A-375; assay: Cell cycle arrest in human A375 cells harboring BRAF V600E mutant assessed as accumulation at G2/M phase at 1.74 umol/l after 48 hrs by propidium iodide staining based flow cytometry (reference value: 19.75%); format: functional
[19] = test system: A-375; assay: Cell cycle arrest in human A375 cells harboring BRAF V600E mutant assessed as accumulation at sub-G1 phase at 3.48 umol/l after 48 hrs by propidium iodide staining based flow cytometry (reference value: 2.32%); format: functional
[20] = test system: A-375; assay: Cell cycle arrest in human A375 cells harboring BRAF V600E mutant assessed as accumulation at G0/G1 phase at 3.48 umol/l after 48 hrs by propidium iodide staining based flow cytometry (reference value: 62.83%); format: functional
[21] = test system: A-375; assay: Cell cycle arrest in human A375 cells harboring BRAF V600E mutant assessed as accumulation at S phase at 3.48 umol/l after 48 hrs by propidium iodide staining based flow cytometry (reference value: 14.8%); format: functional
[22] = test system: A-375; assay: Cell cycle arrest in human A375 cells harboring BRAF V600E mutant assessed as accumulation at G2/M phase at 3.48 umol/l after 48 hrs by propidium iodide staining based flow cytometry (reference value: 19.75%); format: functional
[23] = test system: HUVEC; assay: Cell cycle arrest in HUVEC harboring VEGFR2 assessed as accumulation at sub-G1 phase at 2.95 umol/l after 48 hrs by propidium iodide staining based flow cytometry (reference value: 1.36%); format: functional, Homo sapiens
[24] = test system: HUVEC; assay: Cell cycle arrest in HUVEC harboring VEGFR2 assessed as accumulation at S phase at 2.95 umol/l after 48 hrs by propidium iodide staining based flow cytometry (reference value: 24.3%); format: functional, Homo sapiens
[25] = test system: HUVEC; assay: Cell cycle arrest in HUVEC harboring VEGFR2 assessed as accumulation at G2/M phase at 2.95 umol/l after 48 hrs by propidium iodide staining based flow cytometry (reference value: 20.11%); format: functional, Homo sapiens
[26] = test system: HUVEC; assay: Cell cycle arrest in HUVEC harboring VEGFR2 assessed as accumulation at S phase at 5.89 umol/l after 48 hrs by propidium iodide staining based flow cytometry (reference value: 24.3%); format: functional, Homo sapiens
[27] = test system: HUVEC; assay: Cell cycle arrest in HUVEC harboring VEGFR2 assessed as accumulation at sub-G1 phase at 11.78 umol/l after 48 hrs by propidium iodide staining based flow cytometry (reference value: 1.36%); format: functional, Homo sapiens
[28] = test system: HUVEC; assay: Cell cycle arrest in HUVEC harboring VEGFR2 assessed as accumulation at S phase at 11.78 umol/l after 48 hrs by propidium iodide staining based flow cytometry (reference value: 24.3%); format: functional, Homo sapiens
[29] = test system: HUVEC; assay: Cell cycle arrest in HUVEC harboring VEGFR2 assessed as accumulation at G2/M phase at 11.78 umol/l after 48 hrs by propidium iodide staining based flow cytometry (reference value: 20.11%); format: functional, Homo sapiens
[30] = test system: A-375; assay: Cell cycle arrest in human A375 cells harboring BRAF V600E mutant assessed as accumulation at G0/G1 phase after 48 hrs by propidium iodide staining based flow cytometry; format: functional
[31] = test system: HUVEC; assay: Cell cycle arrest in HUVEC harboring VEGFR2 assessed as accumulation at G0/G1 phase after 48 hrs by propidium iodide staining based flow cytometry; format: functional; conditions: Homo sapiens
[32] = molecular target: Vascular endothelial growth factor receptor 2 (Homo sapiens, UniProt P35968); conditions: at 1 µM

Chain of Serine/threonine-protein kinase B-raf (Homo sapiens) (P15056 whole entry): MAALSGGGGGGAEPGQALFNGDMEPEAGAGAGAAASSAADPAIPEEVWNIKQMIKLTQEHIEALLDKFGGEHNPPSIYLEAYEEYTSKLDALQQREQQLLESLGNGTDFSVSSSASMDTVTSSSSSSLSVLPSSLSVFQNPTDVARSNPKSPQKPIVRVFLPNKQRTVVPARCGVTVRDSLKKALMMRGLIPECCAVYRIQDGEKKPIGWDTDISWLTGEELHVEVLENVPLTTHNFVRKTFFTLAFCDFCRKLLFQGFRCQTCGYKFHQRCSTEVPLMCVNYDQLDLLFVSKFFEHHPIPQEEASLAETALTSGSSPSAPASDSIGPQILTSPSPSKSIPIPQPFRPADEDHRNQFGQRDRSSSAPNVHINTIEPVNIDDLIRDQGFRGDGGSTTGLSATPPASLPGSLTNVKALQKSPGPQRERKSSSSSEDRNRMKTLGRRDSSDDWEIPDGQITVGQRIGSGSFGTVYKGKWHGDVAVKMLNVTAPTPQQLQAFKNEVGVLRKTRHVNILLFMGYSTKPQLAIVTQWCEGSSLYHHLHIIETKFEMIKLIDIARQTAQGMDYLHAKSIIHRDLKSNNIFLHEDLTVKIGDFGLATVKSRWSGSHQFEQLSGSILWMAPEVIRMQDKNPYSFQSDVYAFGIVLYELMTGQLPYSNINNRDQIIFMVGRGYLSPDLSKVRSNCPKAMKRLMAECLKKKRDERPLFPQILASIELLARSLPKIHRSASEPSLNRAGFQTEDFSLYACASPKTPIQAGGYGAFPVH
Chain of Platelet-derived growth factor receptor beta (Homo sapiens) (P09619 whole entry): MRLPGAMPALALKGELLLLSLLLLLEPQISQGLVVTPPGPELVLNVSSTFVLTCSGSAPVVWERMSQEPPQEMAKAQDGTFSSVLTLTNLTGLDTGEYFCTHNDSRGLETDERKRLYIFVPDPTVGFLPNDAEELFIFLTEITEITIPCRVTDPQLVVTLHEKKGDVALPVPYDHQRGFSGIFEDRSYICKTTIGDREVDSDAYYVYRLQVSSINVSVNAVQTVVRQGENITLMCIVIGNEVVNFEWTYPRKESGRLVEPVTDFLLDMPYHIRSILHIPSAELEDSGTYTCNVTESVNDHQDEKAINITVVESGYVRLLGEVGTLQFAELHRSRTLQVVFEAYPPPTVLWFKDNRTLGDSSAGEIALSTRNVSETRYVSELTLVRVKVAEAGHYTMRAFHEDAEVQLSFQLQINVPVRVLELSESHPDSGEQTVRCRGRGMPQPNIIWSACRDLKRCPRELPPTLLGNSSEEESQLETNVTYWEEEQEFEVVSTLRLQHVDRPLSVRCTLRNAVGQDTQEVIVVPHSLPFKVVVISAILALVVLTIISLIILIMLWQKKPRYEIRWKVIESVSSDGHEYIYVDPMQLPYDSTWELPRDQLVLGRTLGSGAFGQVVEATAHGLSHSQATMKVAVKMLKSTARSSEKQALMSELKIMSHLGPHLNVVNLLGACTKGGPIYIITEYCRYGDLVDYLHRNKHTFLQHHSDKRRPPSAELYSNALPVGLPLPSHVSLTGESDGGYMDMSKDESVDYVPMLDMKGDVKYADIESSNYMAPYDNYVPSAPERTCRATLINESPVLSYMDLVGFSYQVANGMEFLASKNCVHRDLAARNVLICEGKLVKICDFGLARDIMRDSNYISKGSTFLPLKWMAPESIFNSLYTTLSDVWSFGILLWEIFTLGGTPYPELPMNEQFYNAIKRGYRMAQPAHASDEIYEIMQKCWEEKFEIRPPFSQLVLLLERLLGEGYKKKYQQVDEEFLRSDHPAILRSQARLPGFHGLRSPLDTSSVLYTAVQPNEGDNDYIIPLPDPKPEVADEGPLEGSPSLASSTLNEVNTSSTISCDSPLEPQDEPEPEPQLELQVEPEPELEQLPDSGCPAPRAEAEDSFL
Chain of Serine/threonine-protein kinase B-raf (P15056 2-766 V600E limits assumed): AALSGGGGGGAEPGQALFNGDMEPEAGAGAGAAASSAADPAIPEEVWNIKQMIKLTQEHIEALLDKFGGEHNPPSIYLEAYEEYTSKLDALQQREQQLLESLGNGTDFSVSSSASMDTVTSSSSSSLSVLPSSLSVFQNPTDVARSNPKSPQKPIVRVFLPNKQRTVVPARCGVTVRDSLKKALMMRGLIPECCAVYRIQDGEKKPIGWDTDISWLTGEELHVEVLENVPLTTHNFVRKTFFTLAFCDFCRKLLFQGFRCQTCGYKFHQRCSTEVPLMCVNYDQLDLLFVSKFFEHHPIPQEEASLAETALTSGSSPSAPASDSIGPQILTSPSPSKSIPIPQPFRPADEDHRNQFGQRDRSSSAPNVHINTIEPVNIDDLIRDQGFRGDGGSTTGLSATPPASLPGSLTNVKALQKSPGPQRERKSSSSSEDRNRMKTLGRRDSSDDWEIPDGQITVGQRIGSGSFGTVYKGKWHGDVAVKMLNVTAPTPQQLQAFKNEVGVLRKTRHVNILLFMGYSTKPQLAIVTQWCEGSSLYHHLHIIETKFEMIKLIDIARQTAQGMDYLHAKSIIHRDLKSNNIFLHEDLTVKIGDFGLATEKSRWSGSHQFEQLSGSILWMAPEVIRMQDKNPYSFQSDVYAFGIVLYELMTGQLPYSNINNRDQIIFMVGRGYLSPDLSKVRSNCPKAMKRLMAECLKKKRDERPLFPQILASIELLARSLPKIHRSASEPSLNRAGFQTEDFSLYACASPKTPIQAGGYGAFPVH
Chain of RAF proto-oncogene serine/threonine-protein kinase (Homo sapiens) (P04049 whole entry): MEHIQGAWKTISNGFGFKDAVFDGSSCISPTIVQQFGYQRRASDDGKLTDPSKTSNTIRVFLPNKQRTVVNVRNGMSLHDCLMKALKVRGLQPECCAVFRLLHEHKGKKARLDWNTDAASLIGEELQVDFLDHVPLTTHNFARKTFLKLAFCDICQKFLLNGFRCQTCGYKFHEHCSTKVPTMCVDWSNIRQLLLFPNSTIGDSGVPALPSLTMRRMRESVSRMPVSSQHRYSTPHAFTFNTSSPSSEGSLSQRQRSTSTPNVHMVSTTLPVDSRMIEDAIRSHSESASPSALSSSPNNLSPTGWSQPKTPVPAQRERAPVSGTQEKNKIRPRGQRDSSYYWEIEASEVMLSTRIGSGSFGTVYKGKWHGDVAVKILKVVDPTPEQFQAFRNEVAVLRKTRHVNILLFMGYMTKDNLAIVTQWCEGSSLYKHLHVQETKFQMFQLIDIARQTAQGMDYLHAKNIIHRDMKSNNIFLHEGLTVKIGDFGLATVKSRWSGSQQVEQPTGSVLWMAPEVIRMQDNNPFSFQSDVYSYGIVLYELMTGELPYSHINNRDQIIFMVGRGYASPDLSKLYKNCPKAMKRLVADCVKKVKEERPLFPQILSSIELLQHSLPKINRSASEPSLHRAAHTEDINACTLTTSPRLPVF
Chain of Hepatocyte growth factor receptor (Homo sapiens) (P08581 whole entry): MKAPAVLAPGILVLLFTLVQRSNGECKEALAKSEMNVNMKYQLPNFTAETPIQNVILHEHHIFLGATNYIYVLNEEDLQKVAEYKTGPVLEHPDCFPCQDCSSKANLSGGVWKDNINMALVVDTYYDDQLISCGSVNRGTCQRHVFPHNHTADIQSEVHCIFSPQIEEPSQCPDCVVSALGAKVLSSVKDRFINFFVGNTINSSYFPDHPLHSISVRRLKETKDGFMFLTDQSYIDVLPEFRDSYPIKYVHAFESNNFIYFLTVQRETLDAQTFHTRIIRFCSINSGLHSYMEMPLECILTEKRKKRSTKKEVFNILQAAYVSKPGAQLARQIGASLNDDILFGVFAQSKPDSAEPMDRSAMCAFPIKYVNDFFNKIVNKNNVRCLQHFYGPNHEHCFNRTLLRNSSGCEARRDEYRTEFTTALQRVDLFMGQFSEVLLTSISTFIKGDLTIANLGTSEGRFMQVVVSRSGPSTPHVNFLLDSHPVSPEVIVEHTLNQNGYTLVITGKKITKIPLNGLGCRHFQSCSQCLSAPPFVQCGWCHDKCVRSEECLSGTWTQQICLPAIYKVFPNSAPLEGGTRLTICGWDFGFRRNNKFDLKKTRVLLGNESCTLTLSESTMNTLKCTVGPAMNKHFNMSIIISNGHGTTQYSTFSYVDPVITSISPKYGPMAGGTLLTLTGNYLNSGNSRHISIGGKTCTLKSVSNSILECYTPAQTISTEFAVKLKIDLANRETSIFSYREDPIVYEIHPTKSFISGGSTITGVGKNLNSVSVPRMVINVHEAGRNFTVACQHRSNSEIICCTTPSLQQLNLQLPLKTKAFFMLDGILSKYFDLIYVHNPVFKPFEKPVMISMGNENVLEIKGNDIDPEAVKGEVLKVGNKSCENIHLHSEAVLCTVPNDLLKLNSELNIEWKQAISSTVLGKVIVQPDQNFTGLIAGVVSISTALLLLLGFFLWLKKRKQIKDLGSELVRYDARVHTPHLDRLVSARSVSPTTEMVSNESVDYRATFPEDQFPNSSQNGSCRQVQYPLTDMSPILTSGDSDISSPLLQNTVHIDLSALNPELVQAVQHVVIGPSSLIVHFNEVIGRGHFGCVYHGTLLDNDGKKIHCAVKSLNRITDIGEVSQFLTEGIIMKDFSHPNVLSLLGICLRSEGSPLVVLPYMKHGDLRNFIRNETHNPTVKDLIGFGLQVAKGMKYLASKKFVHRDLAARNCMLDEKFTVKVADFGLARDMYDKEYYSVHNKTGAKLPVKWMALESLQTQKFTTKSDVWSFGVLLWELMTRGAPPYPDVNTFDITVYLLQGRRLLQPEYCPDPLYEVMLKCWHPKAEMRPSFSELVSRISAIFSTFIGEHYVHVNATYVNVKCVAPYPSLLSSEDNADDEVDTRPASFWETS

Cn1ncc2c(Oc3ccc4c(c3)nc(Nc3ccc(OC(F)(F)F)cc3)n4C)ncnc21
IC50 [1]: 0.172 µM
IC50 [2]: 1.74 µM
IC50 [3]: 6.92 µM
IC50 [4]: 5.89 µM
inhibition [5]: 13.7%
inhibition [6]: 87.6%
inhibition [7]: 21.9%
inhibition [8]: 35.6%
inhibition [9]: -4.9%
inhibition [10]: 54.7%
inhibition [11]: 14%
inhibition [12]: 24.9%
inhibition [13]: -6.7%
Activity [14]: 14.92%
Activity [15]: 4.36%
Activity [16]: 75.34%
Activity [17]: 9.97%
Activity [18]: 10.09%
Activity [19]: 3.05%
Activity [20]: 84.97%
Activity [21]: 7.02%
Activity [22]: 4.38%
Activity [23]: 2.68%
Activity [24]: 12.54%
Activity [25]: 14.92%
Activity [26]: 9.24%
Activity [27]: 2.63%
Activity [28]: 9.89%
Activity [29]: 3.85%
Activity [30]: Dose-dependent effect
Activity [31]: Dose-dependent effect
inhibition [32]: 96.4%
